For 2 substances, IC50 results are on record in ChEMBL document CHEMBL1130319, “Preparation, DNA binding, and in vitro cytotoxicity of a pair of enantiomeric platinum(II) complexes, [(R)- and (S)-3-aminohexahydroazepine]dichloroplatinum(II). Crystal structure of the S enantiomer” (J Med Chem, 1997).

Format in all cases: functional, cell-based
Assay [1] concerns BL13/0. Kind of assay: In vitro cytotoxicity was determined by using cultures of human bladder (BL13/0) cancer cells by MTT assay. In a few lines:
(§1)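 Monolayers in RPMI 1640 with 10% FCS, 37 °C, 7.5% CO2/5% O2/85% N2. Trypsinized, 5000 cells/well, 24 h preincubation. Complexes in 0.9% NaCl saline, final 0–200 μM, 96 h exposure; washed. MTT 1 mg/mL in FCS-free medium, 4 h at 37 °C, formazan in 2-propanol, OD 570 nm. Viability % of untreated; 4 or 6 replicates; IR50 from dose-response curves.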
On the technique in general: Tetrazolium dyes change colour on reduction, which living cells bring about.

Assay [2] deals with PC-9. The assay can be described thus: In vitro cytotoxicity was determined by using cultures of human resistant lung (PC9cisR) cancer cells by MTT assay. A digest of the protocol: as §1
Assay [3] concerns PC-9. Kind of assay: In vitro cytotoxicity was determined by using cultures of human lung (PC9) cancer cells by SRB assay. In a few lines: (§2)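 Cells grown in RPMI 1640/10% FCS under 7.5% CO2, 5% O2. Seeded at 5000 cells/well for 24 h, then given complexes (saline stock diluted in medium) at final 0–200 μM for 96 h. Fixed in cold 10% TCA 30 min at 4 °C, stained with 0.4% SRB in 1% acetic acid 15 min, dye solubilized in 10 mM Tris, A570. Percent of control from 4 or 6 replicates; IR50 read from curves.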
(The SRB assay estimates cell density from bound dye.)

Assay [4] concerns PC-9. Kind of assay: In vitro cytotoxicity was determined by using cultures of human resistant lung (PC9cisR) cancer cells by SRB assay. In a few lines: as §2
Assay [5] concerns DU-145. Kind of assay: In vitro cytotoxicity was determined by using cultures of human prostate (DU145) cancer cells by MTT assay. In a few lines: as §1
For assay [6], the system named is BL13/0. Kind of assay: In vitro cytotoxicity was determined by using cultures of human bladder (BL13/0) cancer cells by SRB assay. A digest of the protocol: as §2
The subject of assay [7] is PC-9. Kind of assay: In vitro cytotoxicity was determined by using cultures of human lung (PC9) cancer cells by MTT assay. In a few lines:
as §1

The test system of assay [8] is DU-145. The assay can be described thus: In vitro cytotoxicity was determined by using cultures of human prostate (DU145) cancer cells by SRB assay. A digest of the protocol: as §2

The term IC50 denotes the concentration that gives 50% inhibition. A lower IC50 goes with greater potency. Take “8,8-platinumdichloro-(6R)-1,7-diazoniabicyclo[4.2.1]nonane”: the half-maximal inhibitory concentration (IC50) in assay [1] stood at 1.3 µM; in assay [2] it was 16 µM; in assay [3], 11 µM; in assay [4], 27.3 µM; in assay [5], 2.9 µM; in assay [6] it was 7.2 µM. Besides, the IC50 in assay [7] worked out at 5.9 µM; in assay [8], 3.3 µM.
Take CISPLATIN: the IC50 was 1.9 µM in assay [1]; 11.7 µM in assay [2]; over 17.5 µM in assay [4]; 1.8 µM in assay [5]; 9.5 µM in assay [6]; 1.4 µM in assay [7]. This substance also came in with an IC50 in assay [8] of 1 µM.
